{"source": "paper PMC5788414", "about": "(Journal of Medicinal Chemistry, 2017)", "key": {"[1]": {"system": "BRD2, BRD3, and BRD4 proteins", "assay": "Western blotting of BET protein levels in RS4", "assay_type": "cell-based, human"}, "[2]": {"system": "acute leukemia model", "conditions": "acute leukemia model in mice ref 23; cited from earlier work"}, "[3]": {"assay": "Drug concentration in RS4", "assay_type": "in vivo, SCID mice", "in_short": "(§1)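 Female SCID C.B-17 mice bearing RS4;11 tumours received a single 5 mg/kg IV dose in 20% PEG 400, 6% Cremophor EL and 74% PBS. Mice were killed at 1, 3, 6 and 24 h (two mice per time point, three tumours per time point). Plasma came from blood spun at 15 000 rpm for 10 min; tumours were frozen and ground in liquid nitrogen. Samples were kept at −80 °C and assayed by LC–MS/MS on a C18 column.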"}, "[4]": {"assay": "Drug concentration in plasma", "assay_type": "in vivo, SCID mice", "in_short": "as §1"}, "[5]": {"system": "c-Myc", "assay": "Pharmacodynamic Western blotting of c-Myc in RS4", "assay_type": "in vivo, SCID mice", "conditions": "single intravenous dose, 5 mg/kg", "in_short": "(§2)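 SCID mice bearing RS4;11 xenografts were given one 5 mg/kg IV dose of the test compound and killed at 1, 3, 6 or 24 h; vehicle-treated mice were killed at 6 h. Two mice were used per time point, with one or two tumours each. Lysates were run on 4–20% gels and immunoblotted on PVDF for BRD2–4, c-Myc, PARP and caspase-3. Actin was the loading control, with ECL detection.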"}, "[6]": {"system": "BRD2, BRD3, and BRD4 proteins", "assay": "Pharmacodynamic Western blotting of BET proteins in RS4", "assay_type": "in vivo, SCID mice", "conditions": "single intravenous dose, 5 mg/kg", "in_short": "as §2"}, "[7]": {"system": "RS4;11 xenograft tumors", "assay": "Antitumor efficacy in RS4", "assay_type": "in vivo", "conditions": "mice, 5 mg/kg intravenously", "in_short": "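Human RS4;11 leukaemia cells (5 × 10⁶, in 50% Matrigel) were injected subcutaneously on the dorsal side of SCID mice, one tumour per mouse. At ∼100 mm³, mice were randomised to treatment or vehicle groups. The test compound was given at 5 mg/kg IV every other day, three times a week, for 3 weeks. Tumours were measured by calipers 2–3 times weekly (V = LW²/2). Body weight and toxicity signs were monitored.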"}, "[8]": {"system": "triple-negative human breast cancer", "conditions": "in vitro and in vivo ref 32; cited from earlier work"}, "[9]": {"system": "MOLM-13 cell line", "assay": "Cell cycle arrest by flow cytometry", "assay_type": "cell-based, human", "conditions": "MOLM-13, 24 h", "in_short": "(§3)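 Cell cycle was read by propidium iodide staining and flow cytometry after 24 h exposure to the test compound at the indicated concentrations. RS4;11 or MOLM-13 cells were cultured in RPMI 1640 with 10% FBS and 1% penicillin–streptomycin at 37 °C, 5% CO₂, and used within three months of thawing.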"}, "[10]": {"system": "c-Myc", "assay": "Western blotting of c-Myc level in RS4", "assay_type": "cell-based, human", "in_short": "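RS4;11 cells (2 × 10⁶/well) were exposed for 24 h to the test compound at the indicated concentrations. Cells were lysed in RIPA buffer with protease inhibitors. Lysate (20 μg per lane) was separated by SDS–PAGE, transferred to PVDF, and immunoblotted for c-Myc, with GAPDH as the loading control.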"}, "[11]": {"system": "RS4;11 cell line", "assay": "Cell cycle arrest by flow cytometry", "assay_type": "cell-based, human", "conditions": "RS4;11, 24 h", "in_short": "as §3"}, "[12]": {"system": "RS4;11 cell line", "assay": "Apoptosis induction by flow cytometry", "assay_type": "cell-based, human", "conditions": "RS4;11, 24 h treatment", "in_short": "(§4)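 RS4;11 or MOLM-13 cells were grown in RPMI 1640 with 10% FBS and 1% penicillin–streptomycin at 37 °C, 5% CO₂, and used within three months of thawing. Cells were treated with the test compound at the indicated concentrations for 24 h. They were then stained with annexin V and propidium iodide and analysed by flow cytometry.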"}, "[13]": {"target": "BRD2 (Homo sapiens, UniProt P25440)", "sequence (P25440 whole entry)": "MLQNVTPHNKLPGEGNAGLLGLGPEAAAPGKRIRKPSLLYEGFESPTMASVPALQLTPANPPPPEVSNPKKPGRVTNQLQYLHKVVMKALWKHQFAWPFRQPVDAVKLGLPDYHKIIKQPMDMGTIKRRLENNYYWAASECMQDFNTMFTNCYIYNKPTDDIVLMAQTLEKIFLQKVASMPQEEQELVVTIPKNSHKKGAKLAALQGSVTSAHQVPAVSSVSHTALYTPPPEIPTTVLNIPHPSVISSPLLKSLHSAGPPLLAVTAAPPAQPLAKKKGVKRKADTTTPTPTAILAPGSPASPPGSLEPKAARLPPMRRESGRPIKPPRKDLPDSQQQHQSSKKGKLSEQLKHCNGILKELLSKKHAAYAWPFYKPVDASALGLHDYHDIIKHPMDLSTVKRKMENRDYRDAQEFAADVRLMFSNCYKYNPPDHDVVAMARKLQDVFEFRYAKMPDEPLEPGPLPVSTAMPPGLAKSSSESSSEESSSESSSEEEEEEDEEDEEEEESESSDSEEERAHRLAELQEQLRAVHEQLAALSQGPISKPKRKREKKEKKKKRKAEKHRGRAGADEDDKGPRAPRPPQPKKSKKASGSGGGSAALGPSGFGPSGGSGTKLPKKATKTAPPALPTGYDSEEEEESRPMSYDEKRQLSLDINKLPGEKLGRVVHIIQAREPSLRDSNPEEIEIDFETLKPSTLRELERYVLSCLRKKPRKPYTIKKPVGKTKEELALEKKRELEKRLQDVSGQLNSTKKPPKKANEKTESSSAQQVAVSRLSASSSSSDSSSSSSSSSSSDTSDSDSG", "assay": "Western blotting of BRD2 protein level in RS4", "assay_type": "cell-based", "conditions": "RS4;11 cells, Western blot", "in_short": "(§5)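 RS4;11 cells (2 × 10⁶/well) were treated with the test compound at the indicated concentrations for 3 h or 24 h. Cells were lysed in RIPA buffer with protease inhibitors. Lysate (20 μg per lane) was separated by SDS–PAGE, blotted onto PVDF, and probed with BRD2, BRD3 and BRD4 antibodies, with GAPDH as the loading control.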"}, "[14]": {"target": "BRD4 (Homo sapiens, UniProt O60885)", "assay": "Western blotting of BRD4 protein level in RS4", "assay_type": "cell-based", "conditions": "RS4;11 cells", "in_short": "as §5"}, "[15]": {"system": "MOLM-13 cell line", "assay": "Apoptosis induction by flow cytometry", "assay_type": "cell-based, human", "conditions": "MOLM-13, 24 h treatment", "in_short": "as §4"}, "[16]": {"target": "BRD3 (Homo sapiens, UniProt Q15059)", "sequence (Q15059 whole entry)": "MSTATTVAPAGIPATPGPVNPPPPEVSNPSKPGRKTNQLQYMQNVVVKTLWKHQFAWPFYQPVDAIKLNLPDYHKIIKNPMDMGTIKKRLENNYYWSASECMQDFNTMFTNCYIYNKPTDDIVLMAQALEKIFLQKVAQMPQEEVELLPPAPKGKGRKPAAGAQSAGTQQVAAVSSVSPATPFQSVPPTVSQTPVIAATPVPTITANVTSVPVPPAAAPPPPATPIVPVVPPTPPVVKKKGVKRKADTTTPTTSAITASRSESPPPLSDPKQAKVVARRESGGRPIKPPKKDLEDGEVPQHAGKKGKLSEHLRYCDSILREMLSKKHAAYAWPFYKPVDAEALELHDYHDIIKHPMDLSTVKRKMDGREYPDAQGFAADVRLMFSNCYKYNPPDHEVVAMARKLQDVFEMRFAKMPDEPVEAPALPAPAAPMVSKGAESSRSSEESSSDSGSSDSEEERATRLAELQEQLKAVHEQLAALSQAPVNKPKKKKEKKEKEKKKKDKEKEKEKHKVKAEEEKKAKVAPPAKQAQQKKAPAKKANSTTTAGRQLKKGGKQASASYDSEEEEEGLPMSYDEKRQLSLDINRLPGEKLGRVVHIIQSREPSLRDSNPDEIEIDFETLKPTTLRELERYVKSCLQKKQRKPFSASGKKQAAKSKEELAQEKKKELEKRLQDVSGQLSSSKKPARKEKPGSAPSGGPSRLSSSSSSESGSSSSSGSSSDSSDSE", "assay": "Western blotting of BRD3 protein level in RS4", "assay_type": "cell-based", "conditions": "RS4;11 cells, Western blot", "in_short": "as §5"}, "[17]": {"assay": "Animal weight and signs of toxicity in RS4", "assay_type": "in vivo", "conditions": "mice bearing RS4;11 xenografts, 5 mg/kg intravenously, three times a week for 3 weeks", "in_short": "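Subcutaneous dorsal xenografts in SCID mice: 5 × 10⁶ RS4;11 cells in 50% Matrigel, one tumor per mouse. Mice randomised to treatment or vehicle groups at ~100 mm³. Dosing was intravenous every other day. Toxicity signs checked daily. Body weight recorded 2–3 times per week during treatment and at least weekly afterwards.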"}, "[18]": {"system": "PARP and caspase-3", "assay": "Pharmacodynamic Western blotting of PARP and caspase-3 cleavage in RS4", "assay_type": "in vivo, SCID mice", "conditions": "single intravenous dose, 5 mg/kg", "in_short": "as §2"}, "[19]": {"assay": "In vitro metabolite identification in mouse liver microsomes", "assay_type": "in vitro ADME", "conditions": "10 μM, MLM with β-NADPH, 37 °C, 20 and 40 min", "in_short": "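Incubation was quenched with a 3-fold volume of ice-cold acetonitrile, then centrifuged at 15 000 rpm for 10 min; supernatant stored at −80 °C. Negative controls omitted NADPH or used boiled microsomes. Metabolites were identified by tandem mass spectrometry, starting from the parent's product ion spectrum to establish fragmentation.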"}, "[20]": {"conditions": "RS4;11 cells, 3 h treatment, Western blot"}, "[21]": {"conditions": "1 h after single 5 mg/kg intravenous dose"}, "[22]": {"conditions": "3 h after single 5 mg/kg intravenous dose"}, "[23]": {"conditions": "6 h after single 5 mg/kg intravenous dose"}}, "note": "Several values for one entry are separate records, joined by “and”; a condition that tells them apart may be missing. Identical values can stand only once. Entries after “also recorded” stand apart in the source; their conditions may differ."}
{"compound": "Cc1sc2c(c1C)C(c1ccc(Cl)cc1)=N[C@@H](CC(=O)NCCCCNC(=O)COc1cccc3c1C(=O)N(C1CCC(=O)NC1=O)C3=O)c1nnc(C)n1-2", "note": "(some centres unmarked) [Compound 4, dBET1, reference compound]", "values": [{"measurement": "Effect on the level of BRD2, BRD3, and BRD4 proteins", "setting": "[1]; [20]", "value": "effectively decrease"}, {"measurement": "Inhibition of tumor growth in vivo compared with 1", "setting": "[2]", "value": "more effective"}]}
{"compound": "CCn1nc(C2CC2)cc1Nc1nc(C(=O)NCCCCCc2cccc3c2CN(C2CCC(=O)NC2=O)C3=O)nc2[nH]c3cc(-c4c(C)noc4C)c(OC)cc3c12", "note": "(centres unmarked) [Compound 23, 4-((3-Cyclopropyl-1-ethyl-1H-pyrazol-5-yl)amino)-7-(3,5-dimethylisoxazol-4-yl)-N-(5-(2-(2,6-dioxopiperidin-3-yl)-1-oxoisoindolin-4-yl)pentyl)-6-methoxy-9H-pyrimido[4,5-b]indole-2-carboxamide]", "values": [{"measurement": "Lowest concentrations effective in decreasing the level of BRD2, BRD3, and BRD4 proteins", "setting": "[1]; [20]", "value": "0.1 to 0.3", "unit": "nM"}, {"measurement": "Concentrations inducing degradation of BRD2, BRD3, and BRD4 proteins", "setting": "[1]; RS4;11 leukemia cells", "value": "30 to 100", "unit": "pM"}, {"measurement": "concn in tumor, individual tumor", "setting": "[3]; [21]", "value": "123 ng/g and 240.5 ng/g"}, {"measurement": "concn in tumor, individual tumor", "setting": "[3]; [22]", "value": "89 ng/g and 120.5 ng/g"}, {"measurement": "concn in tumor, individual tumor", "setting": "[3]; [23]", "value": 31.9, "unit": "ng/g"}, {"measurement": "concn in plasma, individual mice", "setting": "[4]; [21]", "value": 362, "unit": "ng/mL"}, {"measurement": "concn in plasma, individual mice", "setting": "[4]; [22]", "value": 76.1, "unit": "ng/mL"}, {"measurement": "concn in plasma, individual mice", "setting": "[4]; [23]", "value": 7.4, "unit": "ng/mL"}, {"measurement": "Duration of c-Myc down-regulation in tumor tissue", "setting": "[5]", "value": "at least 6 h"}, {"measurement": "Duration of reduction of BRD2, BRD3, and BRD4 proteins in tumor tissue", "setting": "[6]", "value": "> 24", "unit": "h"}, {"measurement": "Onset of reduction of BRD2, BRD3, and BRD4 proteins in tumor tissue", "setting": "[6]", "value": 1, "unit": "h"}, {"measurement": "Antitumor activity against RS4;11 xenograft tumors", "setting": "[7]", "value": "rapid tumor regression"}, {"measurement": "Activity against triple-negative human breast cancer", "setting": "[8]", "value": "very potent and efficacious"}, {"measurement": "Concentration effective in inducing cell cycle arrest", "setting": "[9]", "value": "1 to 3", "unit": "nM"}, {"measurement": "times more potent than 8 in down-regulation of c-Myc protein", "setting": "[10]; RS4;11 cell line, comparator 8", "value": "> 1000", "unit": "times"}, {"measurement": "Concentration effectively down-regulating the level of c-Myc", "setting": "[10]; RS4;11 cells, 24 h treatment, Western blot", "value": 0.1, "unit": "nM"}, {"measurement": "Concentration effective in inducing cell cycle arrest", "setting": "[11]", "value": 0.3, "unit": "nM"}, {"measurement": "Concentration inducing robust apoptosis", "setting": "[12]", "value": "3 to 10", "unit": "nM"}, {"measurement": "Lowest concentration effective in decreasing the level of BRD2 protein", "setting": "[13]; 3 h treatment", "value": 0.3, "unit": "nM"}, {"measurement": "Lowest concentration effectively reducing the level of BRD2 protein", "setting": "[13]; 24 h treatment", "value": 0.1, "unit": "nM"}, {"measurement": "Lowest concentration effective in decreasing the level of BRD4 protein", "setting": "[14]; 3 h treatment, Western blot", "value": 0.3, "unit": "nM"}, {"measurement": "Lowest concentration degrading BRD4 protein", "setting": "[14]; 24 h treatment", "value": 30, "unit": "pM"}, {"measurement": "Lowest concentration effectively reducing the level of BRD4 protein", "setting": "[14]; 24 h treatment, Western blot", "value": 0.03, "unit": "nM"}, {"measurement": "Concentration inducing robust apoptosis", "setting": "[15]", "value": "3 to 10", "unit": "nM"}, {"measurement": "Lowest concentration effective in decreasing the level of BRD3 protein", "setting": "[16]; 3 h treatment", "value": 0.1, "unit": "nM"}, {"measurement": "Lowest concentration effectively reducing the level of BRD3 protein", "setting": "[16]; 24 h treatment", "value": 0.1, "unit": "nM"}, {"measurement": "Animal weight loss or signs of toxicity", "setting": "[17]", "value": "no animal weight loss or other signs of toxicity; also recorded: minimal body weight change; also recorded: no signs of toxicity"}, {"measurement": "Onset of cleavage of PARP and caspase-3 in tumor tissue", "setting": "[18]", "value": 3, "unit": "h"}, {"measurement": "Time of peak cleavage of PARP and caspase-3 in tumor tissue", "setting": "[18]", "value": 6, "unit": "h"}, {"measurement": "Major metabolite in mouse liver microsomes", "setting": "[19]", "value": "mono- or dihydroxylated product occurring in the alkyl chain in the linker"}]}
